How the values were obtained:
[1] = target: Integrin alpha-IIb/beta-3 (Homo sapiens, UniProt P05106+P08514); assay: Inhibition of Integrin alphaIIb Beta3 receptor by solid-phase receptor binding assay; type: protein-complex assay
[2] = target: Integrin alpha-V/beta-3 (Homo sapiens, UniProt P05106+P06756); assay: Inhibition of Integrin alphaV Beta3 receptor by solid-phase receptor binding assay; type: protein-complex assay
[3] = target: Integrin alpha-V/beta-6 (Homo sapiens, UniProt P06756+P18564); assay: Inhibition of Integrin alphaV Beta6 receptor in HT29 cells by solid-phase receptor binding assay; type: cell-based, HT-29
[4] = system: Rattus norvegicus; assay: AUC/dose(mg/kg) in orally dosed rat; type: ADME, organism-based, Plasma; conditions: in vivo, po
Summary of the method: (§1)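 Rats were given the compound both orally and intravenously. Oral and IV AUC are each normalized to dose (µg h/ml per mg/kg). The same rat study also reports oral bioavailability (%F), half-life (h), Cmax (µg/mL), clearance (mL/min/kg) and terminal volume Vz (mL/kg).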

[5] = Bioavailability in rat; type: ADME, organism-based; conditions: in vivo; summary of the method: as §1
[6] = Clearance in rat; type: ADME, organism-based; conditions: in vivo; summary of the method: as §1
[7] = Half life in rat; type: ADME, organism-based; conditions: in vivo; summary of the method: as §1
[8] = system: Rattus norvegicus; assay: AUC/dose(mg/kg) in iv dosed rat; type: ADME, organism-based, Plasma; conditions: in vivo; summary of the method: as §1
[9] = Cmax in rat; type: ADME, organism-based; conditions: in vivo; summary of the method: as §1
[10] = Volume of distribution in rat; type: ADME, organism-based; conditions: in vivo, read-out: Vdss; summary of the method: as §1
[11] = Half life in dog; type: ADME, organism-based, Canis lupus familiaris; conditions: in vivo
[12] = Half life in cynomonkey; type: ADME, organism-based, Macaca fascicularis; conditions: cynomolgus monkey, in vivo
[13] = Bioavailability in cynomonkey; type: ADME, organism-based, Macaca fascicularis; conditions: cynomolgus monkey, in vivo
[14] = Bioavailability in dog; type: ADME, organism-based, Canis lupus familiaris; conditions: in vivo

Sequence of Integrin alpha-V/beta-3 (P05106 27-788 limits assumed): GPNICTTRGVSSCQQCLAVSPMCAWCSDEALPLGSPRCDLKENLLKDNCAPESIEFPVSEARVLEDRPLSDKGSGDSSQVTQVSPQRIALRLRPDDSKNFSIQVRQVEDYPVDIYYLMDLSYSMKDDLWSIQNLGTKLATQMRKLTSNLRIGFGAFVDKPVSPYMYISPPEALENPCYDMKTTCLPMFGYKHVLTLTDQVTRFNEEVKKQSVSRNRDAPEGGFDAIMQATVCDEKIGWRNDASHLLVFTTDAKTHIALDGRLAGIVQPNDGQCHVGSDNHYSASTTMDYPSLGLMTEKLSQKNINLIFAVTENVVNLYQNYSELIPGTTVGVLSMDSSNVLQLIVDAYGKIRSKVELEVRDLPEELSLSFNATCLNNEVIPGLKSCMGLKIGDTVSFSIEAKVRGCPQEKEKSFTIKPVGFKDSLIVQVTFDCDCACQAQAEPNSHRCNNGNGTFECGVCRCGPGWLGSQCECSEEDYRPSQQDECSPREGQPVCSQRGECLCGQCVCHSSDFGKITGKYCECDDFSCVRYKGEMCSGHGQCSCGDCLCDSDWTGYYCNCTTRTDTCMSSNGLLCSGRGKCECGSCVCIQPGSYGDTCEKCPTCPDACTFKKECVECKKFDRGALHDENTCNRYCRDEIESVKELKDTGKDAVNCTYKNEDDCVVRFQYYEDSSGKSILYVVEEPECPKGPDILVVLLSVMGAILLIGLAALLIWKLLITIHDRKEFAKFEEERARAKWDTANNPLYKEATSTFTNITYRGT
Sequence of Integrin alpha-V/beta-3 (P06756 31-889 limits assumed): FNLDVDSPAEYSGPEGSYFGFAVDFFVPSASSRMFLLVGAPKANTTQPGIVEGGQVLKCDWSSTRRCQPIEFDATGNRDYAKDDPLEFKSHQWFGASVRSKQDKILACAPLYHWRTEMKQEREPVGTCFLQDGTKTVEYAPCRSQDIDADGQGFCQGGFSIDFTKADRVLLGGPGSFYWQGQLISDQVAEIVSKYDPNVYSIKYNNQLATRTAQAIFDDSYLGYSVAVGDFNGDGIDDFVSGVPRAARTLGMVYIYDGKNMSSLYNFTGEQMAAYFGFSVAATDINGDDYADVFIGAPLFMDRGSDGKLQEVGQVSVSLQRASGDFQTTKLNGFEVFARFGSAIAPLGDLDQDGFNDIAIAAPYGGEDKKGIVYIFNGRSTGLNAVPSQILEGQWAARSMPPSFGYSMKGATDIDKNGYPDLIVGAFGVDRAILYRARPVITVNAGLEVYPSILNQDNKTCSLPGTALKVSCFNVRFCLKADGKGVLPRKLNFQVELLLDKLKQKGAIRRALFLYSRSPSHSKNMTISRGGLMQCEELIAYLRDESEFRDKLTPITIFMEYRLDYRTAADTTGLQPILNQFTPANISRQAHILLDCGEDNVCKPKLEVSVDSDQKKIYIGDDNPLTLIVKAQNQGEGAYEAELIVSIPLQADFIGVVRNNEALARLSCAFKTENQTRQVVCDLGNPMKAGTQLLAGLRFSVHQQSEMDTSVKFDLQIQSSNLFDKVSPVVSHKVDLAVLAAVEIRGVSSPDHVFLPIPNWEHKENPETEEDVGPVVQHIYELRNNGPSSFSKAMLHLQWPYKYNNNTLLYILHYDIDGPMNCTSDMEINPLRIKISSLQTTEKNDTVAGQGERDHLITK
Sequence of Integrin alpha-V/beta-3 (P06756 891-1048 limits assumed): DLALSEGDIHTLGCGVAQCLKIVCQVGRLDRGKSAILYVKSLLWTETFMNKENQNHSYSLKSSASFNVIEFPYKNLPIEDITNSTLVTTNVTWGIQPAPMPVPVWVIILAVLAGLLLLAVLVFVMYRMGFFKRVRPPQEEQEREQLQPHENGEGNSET
Sequence of Integrin alpha-IIb/beta-3 (P05106 27-788 limits assumed): as the sequence (P05106 27-788 limits assumed) above
Sequence of Integrin alpha-IIb/beta-3 (P08514 32-887 limits assumed): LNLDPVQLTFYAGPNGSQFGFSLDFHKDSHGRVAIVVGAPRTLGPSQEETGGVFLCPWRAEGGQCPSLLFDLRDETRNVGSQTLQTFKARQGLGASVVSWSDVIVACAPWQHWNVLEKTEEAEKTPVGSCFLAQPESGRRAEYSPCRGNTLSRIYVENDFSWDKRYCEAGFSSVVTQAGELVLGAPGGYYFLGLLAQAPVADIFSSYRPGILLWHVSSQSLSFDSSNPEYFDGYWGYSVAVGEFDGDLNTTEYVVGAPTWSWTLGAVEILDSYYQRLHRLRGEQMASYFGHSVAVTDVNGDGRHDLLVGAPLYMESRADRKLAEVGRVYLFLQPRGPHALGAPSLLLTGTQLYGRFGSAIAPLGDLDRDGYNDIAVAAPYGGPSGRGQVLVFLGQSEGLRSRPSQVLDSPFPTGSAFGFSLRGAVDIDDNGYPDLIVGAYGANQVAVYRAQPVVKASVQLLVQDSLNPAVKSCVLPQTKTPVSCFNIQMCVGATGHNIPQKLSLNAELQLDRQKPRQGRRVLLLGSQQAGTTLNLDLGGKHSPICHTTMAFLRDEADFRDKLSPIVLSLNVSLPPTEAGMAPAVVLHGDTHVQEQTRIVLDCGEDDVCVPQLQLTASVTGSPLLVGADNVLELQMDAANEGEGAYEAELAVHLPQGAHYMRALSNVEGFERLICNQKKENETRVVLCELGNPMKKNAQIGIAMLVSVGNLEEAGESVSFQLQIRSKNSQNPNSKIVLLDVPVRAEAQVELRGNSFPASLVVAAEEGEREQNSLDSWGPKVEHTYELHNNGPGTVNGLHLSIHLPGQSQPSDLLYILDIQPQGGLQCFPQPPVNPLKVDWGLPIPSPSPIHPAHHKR
Sequence of Integrin alpha-IIb/beta-3 (P08514 891-1039 limits assumed): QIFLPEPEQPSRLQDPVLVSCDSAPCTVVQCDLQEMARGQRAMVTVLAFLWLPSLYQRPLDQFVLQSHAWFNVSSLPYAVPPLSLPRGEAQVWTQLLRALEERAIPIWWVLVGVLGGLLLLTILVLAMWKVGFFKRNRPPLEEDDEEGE
Sequence of Integrin alpha-V/beta-6 (P06756 31-889 limits assumed): as the sequence (P06756 31-889 limits assumed) above
Sequence of Integrin alpha-V/beta-6 (P06756 891-1048 limits assumed): as the sequence (P06756 891-1048 limits assumed) above
Sequence of Integrin alpha-V/beta-6 (P18564 22-788 limits assumed): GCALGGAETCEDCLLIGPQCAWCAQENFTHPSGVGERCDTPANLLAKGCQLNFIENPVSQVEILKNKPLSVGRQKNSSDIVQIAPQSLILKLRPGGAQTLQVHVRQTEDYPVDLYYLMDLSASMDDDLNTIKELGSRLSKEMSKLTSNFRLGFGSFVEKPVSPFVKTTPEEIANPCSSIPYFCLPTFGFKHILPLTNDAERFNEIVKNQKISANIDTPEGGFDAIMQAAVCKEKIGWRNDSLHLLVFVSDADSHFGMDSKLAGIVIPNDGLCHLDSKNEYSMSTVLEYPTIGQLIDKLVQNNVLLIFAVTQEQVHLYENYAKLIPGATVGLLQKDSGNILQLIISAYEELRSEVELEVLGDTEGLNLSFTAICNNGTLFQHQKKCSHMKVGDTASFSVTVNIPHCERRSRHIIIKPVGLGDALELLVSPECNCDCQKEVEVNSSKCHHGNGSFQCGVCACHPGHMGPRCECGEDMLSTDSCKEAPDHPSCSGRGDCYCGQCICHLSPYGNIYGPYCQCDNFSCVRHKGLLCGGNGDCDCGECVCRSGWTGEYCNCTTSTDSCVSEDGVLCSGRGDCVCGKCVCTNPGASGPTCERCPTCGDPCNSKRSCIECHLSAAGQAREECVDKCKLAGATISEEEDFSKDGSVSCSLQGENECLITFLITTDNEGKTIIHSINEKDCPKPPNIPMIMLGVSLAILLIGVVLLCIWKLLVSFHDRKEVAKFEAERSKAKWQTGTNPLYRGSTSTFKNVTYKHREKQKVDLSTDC

SMILES | IC50 [1] | IC50 [2] | IC50 [3] | AUC/dose [4] | bioavailability [5] | clearance [6] | half-life [7] | AUC/dose [8] | Cmax [9] | Vd [10] | other results
O=C(O)C[C@H](Cc1csc(CCCCNc2cc(N3CCCC3)ccn2)n1)c1ccc2c(c1)OCO2 | – | 1.26 nM | – | – | – | – | – | – | – | – | –
O=C(O)CC(Cc1csc(CCCc2ccc3c(n2)NCCC3)n1)c1cccc(F)c1 (configuration not stated) | 559 nM | 2.8 nM | 1310 nM | – | – | – | – | – | – | – | –
COc1ccc(C(CC(=O)O)Cc2csc(CCCc3ccc4c(n3)NCCC4)n2)cn1 (configuration not stated) | – | 1.23 nM | 1320 nM | 1.6 µg·h/mL | > 100% | 12.3 mL/min/kg | 6.3 h | 1.4 µg·h/mL | 6600 ng/mL | 2.95 L/kg | –
COc1cc(OC)cc(C(CC(=O)O)Cc2csc(CCCc3ccc4c(n3)NCCC4)n2)c1 (configuration not stated) | 350 nM | 1.54 nM | 1740 nM | 2.2 µg·h/mL | 98% | 7.3 mL/min/kg | 6.1 h | 2.2 µg·h/mL | 6100 ng/mL | 2.04 L/kg | –
O=C(O)CC(Cc1csc(CCCc2ccc3c(n2)NCCC3)n1)c1cnc(-c2ccc(Cl)cc2)s1 (configuration not stated) | 559 nM | 2.09 nM | 4300 nM | – | – | – | – | – | – | – | –
O=C(O)CC(Cc1csc(CCCc2ccc3c(n2)NCCC3)n1)c1ccc(Cl)cc1 (configuration not stated) | 636 nM | 3.81 nM | 2440 nM | – | – | – | – | – | – | – | –
COc1ccc(C(CC(=O)O)Cc2csc(CCCc3ccc4c(n3)NCCN4C)n2)cn1 (configuration not stated) | – | 1.24 nM | – | – | – | – | – | – | – | – | –
Cc1ccc(C(CC(=O)O)Cc2csc(CCCc3ccc4c(n3)NCCC4)n2)cc1 (configuration not stated) | 2000 nM | 11.1 nM | 5060 nM | – | – | – | – | – | – | – | –
O=C(O)CC(Cc1csc(CCCc2ccc3c(n2)NCCC3)n1)c1ccc2c(c1)OCO2 (configuration not stated) | 263 nM | 1.18 nM | 2390 nM | 6.8 µg·h/mL | > 100% | 3.3 mL/min/kg | 7 h | 5.2 µg·h/mL | 19600 ng/mL | 0.897 L/kg | –
O=C(O)CC(Cc1csc(CCCc2ccc3c(n2)NCCC3)n1)c1cnc(-c2ccccc2)s1 (configuration not stated) | 252 nM | 1.77 nM | 2670 nM | – | – | – | – | – | – | – | –
O=C(O)CC(Cc1nc(CCCc2ccc3c(n2)NCCC3)no1)c1ccc2c(c1)OCO2 (racemic) | – | – | – | 1.5 µg·h/mL | 95% | 10.9 mL/min/kg | 1.4 h | 1.6 µg·h/mL | 12000 ng/mL | 0.733 L/kg | –
O=C(O)C[C@H](Cc1csc(CCCc2ccc3c(n2)NCCC3)n1)c1ccc2c(c1)OCO2 | – | – | – | – | – | – | – | – | – | – | half-life [11]: 13 h; half-life [12]: 11.2 h; bioavailability [13]: 64%; bioavailability [14]: 60%
CN1CCNc2nc(CCCc3nc(CC(CC(=O)O)c4ccc5c(c4)OCO5)cs3)ccc21 (configuration not stated) | – | 0.61 nM | – | – | – | – | – | – | – | – | –
COc1ccc(C(CC(=O)O)Cc2csc(CCCCNc3cc(N4CCCC4)ccn3)n2)cn1 (configuration not stated) | – | 3 nM | – | – | – | – | – | – | – | – | –

More lines, main results first:

IC50 [1] | IC50 [2] | IC50 [3] | AUC/dose [4] | bioavailability [5] | clearance [6] | half-life [7] | AUC/dose [8] | Cmax [9] | Vd [10] | SMILES | other results
95.1 nM | 2.82 nM | > 10000 nM | – | – | – | – | – | – | – | Cc1nc2cc(C(CC(=O)O)Cc3csc(CCCc4ccc5c(n4)NCCC5)n3)ccc2s1 (configuration not stated) | –
– | 1.22 nM | 313 nM | 2.5 µg·h/mL | > 100% | 6.8 mL/min/kg | 3.4 h | 2.4 µg·h/mL | 22000 ng/mL | 1.02 L/kg | O=C(O)CC(Cc1csc(CCCc2ccc3c(n2)NCCC3)n1)c1cnc(C2CC2)s1 (configuration not stated) | –
484 nM | 3.49 nM | 2120 nM | – | – | – | – | – | – | – | O=C(O)CC(Cc1csc(CCCc2ccc3c(n2)NCCC3)n1)c1ccc(F)c(F)c1 (configuration not stated) | –
405 nM | 2.17 nM | 3260 nM | 1.8 µg·h/mL | 95% | 9 mL/min/kg | 4.3 h | 1.9 µg·h/mL | 9100 ng/mL | 1.29 L/kg | COc1ccc(C(CC(=O)O)Cc2csc(CCCc3ccc4c(n3)NCCC4)n2)cc1F (configuration not stated) | –
– | 1.7 nM | – | – | – | – | – | – | – | – | O=C(O)C[C@H](Cc1csc(CCCCNc2cc(N3CCSCC3)ccn2)n1)c1ccc2c(c1)OCO2 | –
– | 1.56 nM | – | – | – | – | – | – | – | – | O=C(O)C[C@H](Cc1csc(CCCCNc2cc(N3CCOCC3)ccn2)n1)c1ccc2c(c1)OCO2 | –
– | 3.54 nM | – | – | – | – | – | – | – | – | COc1ccc(C(CC(=O)O)Cc2csc(CCCCNc3cc(N4CCOCC4)ccn3)n2)cn1 (configuration not stated) | –
– | 3.73 nM | – | – | – | – | – | – | – | – | COc1ccc(C(CC(=O)O)Cc2csc(CCCCNc3cc(N4CCSCC4)ccn3)n2)cn1 (configuration not stated) | –
– | 1.2 nM | 841 nM | 1.7 µg·h/mL | 90% | 8.7 mL/min/kg | 7.1 h | 1.9 µg·h/mL | 3000 ng/mL | 2.68 L/kg | COCc1ncc(C(CC(=O)O)Cc2csc(CCCc3ccc4c(n3)NCCC4)n2)s1 (configuration not stated) | –
